For assay [1], the target named is Muscarinic acetylcholine receptor M1 (Homo sapiens, UniProt P11229, E170K). The class given is functional, cell-based, L929.
The target in assay [2] is T1, Muscarinic acetylcholine receptor M2 (Homo sapiens) (UniProt P08172).
T1 sequence (whole entry): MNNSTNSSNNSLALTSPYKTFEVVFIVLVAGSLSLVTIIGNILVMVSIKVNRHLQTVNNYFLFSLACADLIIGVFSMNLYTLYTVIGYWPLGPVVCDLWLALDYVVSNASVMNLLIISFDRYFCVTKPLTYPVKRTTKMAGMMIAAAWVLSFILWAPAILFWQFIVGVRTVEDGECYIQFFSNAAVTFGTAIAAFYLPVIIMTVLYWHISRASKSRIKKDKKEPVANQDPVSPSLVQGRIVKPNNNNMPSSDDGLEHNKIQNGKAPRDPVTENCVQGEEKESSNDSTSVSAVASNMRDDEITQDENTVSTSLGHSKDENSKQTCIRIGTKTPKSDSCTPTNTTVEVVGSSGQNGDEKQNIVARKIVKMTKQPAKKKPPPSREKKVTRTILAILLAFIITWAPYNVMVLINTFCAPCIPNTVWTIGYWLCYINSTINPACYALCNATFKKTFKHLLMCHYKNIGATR
Nature of the assay: Activity at human M2 receptor assessed as inhibition of forskolin-stimulated cAMP accumulation relative to carbachol. In kind it is functional. On the technique in general: cAMP levels reflect the balance of adenylyl cyclase and phosphodiesterase activity.

Assay [3] deals with T2, Muscarinic acetylcholine receptor M3 (Homo sapiens, UniProt P20309). Put plainly: Antagonist activity at human M3 receptor assessed as inhibition of carbachol […]. The settings on record: read-out: pA2 (converted).
The target of assay [4] is Muscarinic acetylcholine receptor M1 (Homo sapiens, UniProt P11229, Q185E). In kind it is functional, cell-based, L929.
For assay [5], the target named is T3, Muscarinic acetylcholine receptor M1/M5 chimeric protein (Homo sapiens, UniProt P08912+P11229).
T3 sequence (P11229 whole entry): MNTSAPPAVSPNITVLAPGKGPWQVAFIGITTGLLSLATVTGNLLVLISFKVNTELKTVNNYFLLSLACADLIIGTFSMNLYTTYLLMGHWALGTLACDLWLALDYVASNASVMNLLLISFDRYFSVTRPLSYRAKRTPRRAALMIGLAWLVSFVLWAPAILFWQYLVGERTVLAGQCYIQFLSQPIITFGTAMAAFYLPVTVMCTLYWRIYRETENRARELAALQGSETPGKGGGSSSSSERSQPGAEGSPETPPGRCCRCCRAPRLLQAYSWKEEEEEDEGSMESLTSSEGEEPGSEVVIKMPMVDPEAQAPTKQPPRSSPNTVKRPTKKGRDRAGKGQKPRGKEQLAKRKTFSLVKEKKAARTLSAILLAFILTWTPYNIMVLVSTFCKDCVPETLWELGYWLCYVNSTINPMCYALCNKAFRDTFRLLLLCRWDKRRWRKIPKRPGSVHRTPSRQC
T3 sequence (P08912 whole entry): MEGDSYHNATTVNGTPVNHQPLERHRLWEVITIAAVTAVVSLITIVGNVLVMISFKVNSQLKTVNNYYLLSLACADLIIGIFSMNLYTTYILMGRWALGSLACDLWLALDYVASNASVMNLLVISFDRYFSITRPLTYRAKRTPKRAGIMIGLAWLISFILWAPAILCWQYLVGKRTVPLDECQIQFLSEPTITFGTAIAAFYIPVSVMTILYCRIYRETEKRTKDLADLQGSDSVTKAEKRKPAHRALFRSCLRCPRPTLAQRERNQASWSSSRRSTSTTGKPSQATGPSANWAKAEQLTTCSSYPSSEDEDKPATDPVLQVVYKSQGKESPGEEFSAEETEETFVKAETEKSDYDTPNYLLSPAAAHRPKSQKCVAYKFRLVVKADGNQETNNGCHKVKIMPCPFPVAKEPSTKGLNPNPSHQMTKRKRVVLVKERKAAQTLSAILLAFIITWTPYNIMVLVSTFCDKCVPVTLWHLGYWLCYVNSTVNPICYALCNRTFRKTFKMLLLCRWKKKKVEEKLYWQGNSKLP
Nature of the assay: Agonist activity at human M1/M5(o2) chimeric receptor expressed in A9 L cells assessed as stimulation of phosphoinositide hydrolysis. The class given is functional, cell-based, L929.

Assay [6] addresses T3, Muscarinic acetylcholine receptor M1/M5 chimeric protein. Nature of the assay: Agonist activity at human M1/M5(o3) chimeric receptor expressed in A9 L cells assessed as stimulation of phosphoinositide hydrolysis. In kind it is functional, cell-based, L929.
Assay [7] addresses T4, Muscarinic acetylcholine receptor M1 (Homo sapiens, UniProt P11229).
T4 sequence (P11229 whole entry): T3 sequence (P11229 whole entry)
Put plainly: Inhibition of [3H](R)-QNB binding to human M1 receptor expressed in A9 L cells. The class given is cell-based, A9L.

The test system of assay [8] is Rattus norvegicus. Nature of the assay: Antipsychotic activity in Sprague-Dawley rat assessed as ability to reverse apomorphine effect on prepulse inhibition of the startle response at 3 mg/kg, sc. The class given is functional, organism-based. More on the design: dose 3 mg/kg. In a few lines: (§1)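 Male Sprague-Dawley rats, 250-300 g, habituated a day before. Drug in water or saline sc (1 mL/kg) 25 min, apomorphine 1.0 mg/kg 5 min pre-test; muscarinic agonists 0.1-3 mg/kg. Session of 15 each pulse-alone (120 dB, 100 ms) and pulse preceded 200 ms by 20 ms prepulse 12 dB above 70 dB background; 12 rats/group; %PPI calculated.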

The target in assay [9] is T3, Muscarinic acetylcholine receptor M1/M5 chimeric protein. Put plainly: Inhibition of [3H](R)-QNB binding to human M1/M5(o2) chimeric receptor expressed in A9 L cells. The class given is cell-based, A9L.
Assay [10] addresses Muscarinic acetylcholine receptor M1/M5 chimeric protein (Homo sapiens) (UniProt P11229+P08912). Nature of the assay: Agonist activity at human M1/M5(o2) chimeric receptor expressed in A9 L cells assessed as stimulation of phosphoinositide hydrolysis relative to carbachol. In kind it is functional, cell-based. The settings on record: L929. In a few lines: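 A9 L cells stably expressing the receptor, seeded 24 h, labelled overnight with 10 µCi/mL [3H]inositol in inositol-free DMEM; ligands in HBSS with 10 mM LiCl, 20 mM HEPES, 37 °C, 1 h; formic acid extraction, inositol phosphates counted by SPA beads.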

Assay [11] has as its target T3, Muscarinic acetylcholine receptor M1/M5 chimeric protein. Put plainly: Inhibition of [3H](R)-QNB binding to human M1/M5(o3) chimeric receptor expressed in A9 L cells. The class given is cell-based, A9L.
In assay [12] the target is T2, Muscarinic acetylcholine receptor M3. Put plainly: Agonist activity at human M3 receptor expressed in A9 L cells assessed as stimulation of phosphoinositide hydrolysis. The class given is functional, cell-based, L929.
Assay [13] concerns Rattus norvegicus. Put plainly: Antipsychotic activity in sc dosed Sprague-Dawley rat assessed as ability to reverse apomorphine effect on prepulse inhibition of the startle response. The class given is functional, organism-based. In a few lines: as §1

A word on the EC50: it is the midpoint of the concentration-response curve. The term Ki denotes a measure of affinity in units of concentration, obtained from inhibition or displacement. Low values mean higher affinity, high ones lower affinity.

Calls of active or inactive are those of the source. The rule behind the calls is not given here.

T2 sequence (P20309 whole entry): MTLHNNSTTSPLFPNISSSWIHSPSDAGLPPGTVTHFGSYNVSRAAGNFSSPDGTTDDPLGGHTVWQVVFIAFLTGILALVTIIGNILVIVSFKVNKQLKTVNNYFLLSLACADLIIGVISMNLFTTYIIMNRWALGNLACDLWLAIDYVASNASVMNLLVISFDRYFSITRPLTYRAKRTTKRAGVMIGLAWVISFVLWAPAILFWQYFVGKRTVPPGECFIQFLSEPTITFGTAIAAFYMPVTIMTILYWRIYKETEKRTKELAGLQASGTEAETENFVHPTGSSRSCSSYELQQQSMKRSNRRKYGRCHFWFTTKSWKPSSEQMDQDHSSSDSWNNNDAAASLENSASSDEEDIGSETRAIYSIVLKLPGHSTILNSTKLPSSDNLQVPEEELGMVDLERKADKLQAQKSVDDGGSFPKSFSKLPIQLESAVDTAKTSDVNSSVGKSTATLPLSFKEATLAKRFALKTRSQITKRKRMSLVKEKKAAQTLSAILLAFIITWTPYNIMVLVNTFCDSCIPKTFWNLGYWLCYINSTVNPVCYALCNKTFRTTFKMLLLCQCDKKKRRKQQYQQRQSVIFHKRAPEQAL
Muscarinic acetylcholine receptor M1 (Homo sapiens, UniProt P11229, Q185E), sequence (P11229 whole entry Q185E): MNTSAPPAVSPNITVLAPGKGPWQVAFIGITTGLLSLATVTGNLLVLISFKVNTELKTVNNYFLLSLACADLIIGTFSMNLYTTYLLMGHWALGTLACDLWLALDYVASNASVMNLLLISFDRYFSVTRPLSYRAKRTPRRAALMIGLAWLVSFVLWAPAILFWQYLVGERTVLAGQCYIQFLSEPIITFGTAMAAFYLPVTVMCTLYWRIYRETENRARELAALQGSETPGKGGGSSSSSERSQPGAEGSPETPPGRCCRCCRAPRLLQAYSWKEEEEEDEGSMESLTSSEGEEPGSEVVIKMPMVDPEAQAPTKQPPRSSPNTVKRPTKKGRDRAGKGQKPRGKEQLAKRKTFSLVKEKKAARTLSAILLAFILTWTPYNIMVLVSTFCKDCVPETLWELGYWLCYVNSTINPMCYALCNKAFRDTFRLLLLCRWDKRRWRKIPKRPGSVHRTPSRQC
Muscarinic acetylcholine receptor M1 (Homo sapiens, UniProt P11229, E170K), sequence (P11229 whole entry E170K): as the sequence (P11229 whole entry Q185E) above, with E170K, E185Q counted along it

In the case of `COc1nsnc1OCCOCCOCCOCCOc1nsnc1C1=CCCN(C)C1`, the EC50 in assay [1] is 2000 nM; in assay [4] it was 251 nM; in [5] it was 79.4 nM; in [6], 100 nM. Also, the Imax in assay [2] was 120%. The Kb in assay [3] is 158 nM. Also, the Ki was 50.1 nM in assay [7], 200 nM in [9] and 126 nM in assay [11]. The result in assay [8] was Active. Further, in assay [10], the Smax was found to be 20%.
Consider `CCCCCCOc1nsnc1C1=CCCN(C)C1` [XANOMELINE], for which the result in [2] and in assay [13] was inactive. Also, in assay [12], the EC50 is 25100 nM. For the same compound, in assay [10], the Smax came out at 75%.

(Values after ChEMBL document CHEMBL1138216, “Design and synthesis of novel derivatives of the muscarinic agonist tetra(ethylene glycol)(3-methoxy-1,2,5-thiadiazol-4-yl) [3-(1-methyl-1,2,5,6-tetrahydropyrid-3-yl)-1,2,5-thiadiazol-4-yl] ether (CDD-0304): effects of structural modifications on the binding and activity at muscarinic receptor …” (J Med Chem, 2006).)
